Test results from ChEMBL document CHEMBL4190277, “Discovery of imidazopyridines containing isoindoline-1,3-dione framework as a new class of BACE1 inhibitors: Design, synthesis and SAR analysis” (Eur J Med Chem, 2017).

What was measured:
Beta-secretase 1 [1] = target: T1, Beta-secretase 1 (Homo sapiens, UniProt P56817); assay: Inhibition of human BACE1 (1 to 460 residues) expressed in baculovirus expression system at 50 uM using Rh-EVNLDAEFK-quencher as substrate after 90 mins by FRET assay
In short: (§1)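 FRET kit assay, manufacturer's protocol with small modifications. Compounds were taken from DMSO stocks and diluted in assay buffer (50 mM sodium acetate, pH 4.5). Substrate and compound were mixed, then enzyme (1 U/mL) was added to start the reaction. After about 90 min at room temperature, 2.5 M sodium acetate stop solution was added. Read-out was fluorescence at Ex 545/Em 585 nm. Triplicate wells, 3–4 independent experiments, mean ± SEM; OM99 served as reference inhibitor.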

Beta-secretase 1 [2] = target: T1, Beta-secretase 1; assay: Inhibition of human BACE1 (1 to 460 residues) expressed in baculovirus expression system at 10 uM using Rh-EVNLDAEFK-quencher as substrate after 90 mins by FRET assay; in short: as §1
Beta-secretase 1 [3] = target: T1, Beta-secretase 1; assay: Inhibition of human BACE1 (1 to 460 residues) expressed in baculovirus expression system using Rh-EVNLDAEFK-quencher as substrate after 90 mins by FRET assay
In short: as §1, with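 “added.” for “added. Read-out was fluorescence at Ex 545/Em 585 nm.”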

T1 sequence (P56817 whole entry, the tested form may be a part): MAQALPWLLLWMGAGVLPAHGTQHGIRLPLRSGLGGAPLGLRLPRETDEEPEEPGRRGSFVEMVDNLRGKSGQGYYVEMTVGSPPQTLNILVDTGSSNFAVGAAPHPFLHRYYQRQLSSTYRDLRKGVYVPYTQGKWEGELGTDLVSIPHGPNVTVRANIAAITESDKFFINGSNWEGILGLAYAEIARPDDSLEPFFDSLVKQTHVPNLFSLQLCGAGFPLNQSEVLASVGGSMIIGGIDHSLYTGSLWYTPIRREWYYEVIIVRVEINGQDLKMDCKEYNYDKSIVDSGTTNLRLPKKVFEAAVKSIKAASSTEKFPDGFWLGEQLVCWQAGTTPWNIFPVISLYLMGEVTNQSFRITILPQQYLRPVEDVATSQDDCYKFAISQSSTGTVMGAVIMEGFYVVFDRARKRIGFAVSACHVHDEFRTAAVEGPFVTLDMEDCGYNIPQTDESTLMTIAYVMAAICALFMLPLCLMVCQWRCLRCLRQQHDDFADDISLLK

| inhibition (Beta-secretase 1 [1]) [%] | inhibition (Beta-secretase 1 [2]) [%] | IC50 (Beta-secretase 1 [3]) [µM] | SMILES |
| --- | --- | --- | --- |
| < 10 | < 10 | – | O=C1c2ccccc2C(=O)N1CCCOc1ccc(-c2nc3ccccn3c2NC2CCCCC2)cc1 |
| 63.7 | 37.6 | 29.4 | Cc1ccc2nc(-c3ccc(OCCCN4C(=O)c5ccccc5C4=O)cc3)c(NC3CCCCC3)n2c1 |
| 69.4 | 44.4 | – | Cc1cccn2c(NC3CCCCC3)c(-c3ccc(OCCCN4C(=O)c5ccccc5C4=O)cc3)nc12 |
| 100 | 61.3 | 2.84 | Cc1ccn2c(NC3CCCCC3)c(-c3ccc(OCCCN4C(=O)c5ccccc5C4=O)cc3)nc2c1 |
| 87.9 | 61.5 | 5.93 | Cc1cccc2nc(-c3ccc(OCCCN4C(=O)c5ccccc5C4=O)cc3)c(NC3CCCCC3)n12 |

Continued, compound first:

| SMILES | inhibition (Beta-secretase 1 [1]) [%] | inhibition (Beta-secretase 1 [2]) [%] | IC50 (Beta-secretase 1 [3]) [µM] |
| --- | --- | --- | --- |
| CC(C)(C)Nc1c(-c2ccc(OCCCN3C(=O)c4ccccc4C3=O)cc2)nc2ccc(Cl)cn12 | 33 | 17.7 | – |
| COc1cc(-c2nc3ccc(Br)cn3c2NC(C)(C)C)ccc1OCCCN1C(=O)c2ccccc2C1=O | 48.7 | 33.2 | – |
| O=C1c2ccccc2C(=O)N1CCCOc1ccc(-c2nc3ccc(Br)cn3c2NC2CCCCC2)cc1 | 45.3 | 32.2 | – |
| COc1cc(-c2nc3ccc(Br)cn3c2NC2CCCCC2)ccc1OCCCN1C(=O)c2ccccc2C1=O | 43.2 | 36.7 | – |
| Cc1ccn2c(NC(C)(C)C)c(-c3ccc(OCCCN4C(=O)c5ccccc5C4=O)cc3)nc2c1 | 18.3 | 24.2 | – |
| CC(C)(C)Nc1c(-c2ccc(OCCCN3C(=O)c4ccccc4C3=O)cc2)nc2ccc(Br)cn12 | 34.3 | 7.87 | – |
| O=C1c2ccccc2C(=O)N1CCCOc1ccc(-c2nc3ccc(Cl)cn3c2NC2CCCCC2)cc1 | 19.6 | 11.5 | – |
| COc1cc(-c2nc3ccccn3c2NC2CCCCC2)ccc1OCCCN1C(=O)c2ccccc2C1=O | 69.5 | 29.3 | – |
| COc1cc(-c2nc3ccc(Cl)cn3c2NC(C)(C)C)ccc1OCCCN1C(=O)c2ccccc2C1=O | 37.9 | 19.4 | – |
| COc1cc(-c2nc3ccc(Cl)cn3c2NC2CCCCC2)ccc1OCCCN1C(=O)c2ccccc2C1=O | 88.1 | 26.9 | 14.9 |
